Test results: ChEMBL document CHEMBL1137387, “Structural determinants of opioid activity in derivatives of 14-aminomorphinones: effects of changes to the chain linking of the C14-amino group to the aryl ring” (J Med Chem, 2006)
Active and inactive are the calls of the source. The calls are words filed in the database; no cut-off is given here.

Legend:
[1] = biological target: T1, Kappa-type opioid receptor (Homo sapiens, UniProt P41145); test: Displacement of [3H]U-69593 from human recombinant kappa opioid receptor expressed in CHO cells; type: cell-based
T1 sequence (P41145 whole entry): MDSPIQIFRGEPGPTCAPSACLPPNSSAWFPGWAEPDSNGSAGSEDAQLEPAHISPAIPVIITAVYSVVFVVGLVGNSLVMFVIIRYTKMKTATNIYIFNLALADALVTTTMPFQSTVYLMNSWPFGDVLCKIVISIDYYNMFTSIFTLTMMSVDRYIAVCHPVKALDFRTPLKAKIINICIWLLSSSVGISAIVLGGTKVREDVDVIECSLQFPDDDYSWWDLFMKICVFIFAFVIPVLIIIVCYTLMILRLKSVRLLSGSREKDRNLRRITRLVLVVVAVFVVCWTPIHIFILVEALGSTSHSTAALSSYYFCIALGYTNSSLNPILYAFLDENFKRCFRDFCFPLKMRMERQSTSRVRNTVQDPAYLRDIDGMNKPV

[2] = biological target: T2, Delta-type opioid receptor (Homo sapiens, UniProt P41143); test: Activity at human recombinant delta opioid receptor expressed in CHO cells assessed as stimulation of [35S]GTP-gamma-S binding; type: functional, cell-based
T2 sequence (P41143 whole entry): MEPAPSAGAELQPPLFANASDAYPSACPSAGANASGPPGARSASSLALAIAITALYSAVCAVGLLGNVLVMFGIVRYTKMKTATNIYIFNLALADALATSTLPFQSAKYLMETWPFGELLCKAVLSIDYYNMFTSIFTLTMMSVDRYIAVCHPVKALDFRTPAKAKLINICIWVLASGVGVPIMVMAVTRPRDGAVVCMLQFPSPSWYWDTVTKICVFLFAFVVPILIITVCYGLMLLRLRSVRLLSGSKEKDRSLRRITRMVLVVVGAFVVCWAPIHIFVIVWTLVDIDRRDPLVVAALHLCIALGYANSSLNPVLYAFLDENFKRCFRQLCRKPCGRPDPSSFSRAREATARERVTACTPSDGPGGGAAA

[3] = biological target: T2, Delta-type opioid receptor; test: Displacement of [3H]Cl-DPDPE from human recombinant delta opioid receptor expressed in CHO cells; type: cell-based
Mu-type opioid receptor [4] = biological target: T3, Mu-type opioid receptor (Homo sapiens, UniProt P35372); test: Activity at human recombinant mu opioid receptor expressed in CHO cells assessed as stimulation of [35S]GTP-gamma-S binding relative to DAMGO; type: functional, cell-based
T3 sequence (P35372 whole entry): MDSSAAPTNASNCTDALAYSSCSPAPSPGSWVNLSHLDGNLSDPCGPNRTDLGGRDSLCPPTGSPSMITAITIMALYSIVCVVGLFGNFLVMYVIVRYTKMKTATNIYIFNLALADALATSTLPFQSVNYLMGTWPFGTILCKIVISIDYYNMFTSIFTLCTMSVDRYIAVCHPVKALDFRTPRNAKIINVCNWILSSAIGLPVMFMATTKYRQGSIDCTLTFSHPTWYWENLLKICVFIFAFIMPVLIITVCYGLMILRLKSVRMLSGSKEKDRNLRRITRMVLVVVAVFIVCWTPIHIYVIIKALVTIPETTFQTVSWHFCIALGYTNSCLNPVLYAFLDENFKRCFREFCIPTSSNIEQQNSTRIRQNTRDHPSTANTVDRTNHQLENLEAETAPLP
How it was run: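 Membranes of CHO cells transfected with recombinant human MOR were assayed for stimulation of [35S]GTPγS binding. Efficacy is expressed against the standard DAMGO. Values are means of five or six experiments.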

Mu-type opioid receptor [5] = biological target: T3, Mu-type opioid receptor; test: Displacement of [3H]DAMGO from human recombinant mu opioid receptor expressed in CHO cells; type: cell-based
How it was run: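 Competition binding used membranes of CHO cells transfected with recombinant human MOR, with [3H]DAMGO as the selective radioligand. Affinity is reported as Ki (nM).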

Mu-type opioid receptor [6] = biological target: T3, Mu-type opioid receptor; test: Inhibition of DAMGO-stimulated [35S]GTP-gamma-S binding to mu opioid receptor expressed in C6 cells at 100 nM; type: functional, cell-based
How it was run: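 C6 membranes expressing MOR were preincubated with ligand (100 nM) or vehicle in Tris-HCl buffer for 1 h at 25 °C. They were then centrifuged, resuspended, held at 37 °C to dissociate weakly bound ligand, recentrifuged and washed twice more. Washed membranes (15 µg) were incubated 1 h at 25 °C with increasing DAMGO and buffered [35S]GTPγS, giving DAMGO concentration–effect curves.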

Mus musculus = test: Agonist activity in mouse tail withdrawal assay at 1 mg/kg relative to morphine; type: functional
How it was run: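 Antinociception in mice was measured as tail withdrawal from 50 °C water, with a test dose of 1 mg/kg compared against morphine. In a separate arm, the morphine antinociceptive dose–effect curve was determined after 24 h pretreatment to probe delayed MOR antagonism.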

[7] = biological target: Opioid receptor (mu and kappa) (Cavia porcellus) (UniProt P41144+P97266); test: Selectivity for guinea pig mu opioid receptor over kappa opioid receptor; type: protein assay
Chain of Opioid receptor (mu and kappa) (Cavia porcellus) (P41144 whole entry, looked up): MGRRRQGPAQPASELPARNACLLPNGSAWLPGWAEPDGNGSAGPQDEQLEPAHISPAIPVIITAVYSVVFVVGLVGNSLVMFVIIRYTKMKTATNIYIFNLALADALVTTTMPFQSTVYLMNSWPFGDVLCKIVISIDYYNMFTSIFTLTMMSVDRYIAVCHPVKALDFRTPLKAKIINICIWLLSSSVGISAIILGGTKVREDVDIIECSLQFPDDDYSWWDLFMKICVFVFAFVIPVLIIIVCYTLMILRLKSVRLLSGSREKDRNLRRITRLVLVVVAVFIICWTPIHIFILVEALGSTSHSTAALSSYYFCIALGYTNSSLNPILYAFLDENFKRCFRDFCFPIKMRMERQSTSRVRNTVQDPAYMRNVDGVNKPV
Chain of Opioid receptor (mu and kappa) (Cavia porcellus) (P97266 whole entry, looked up): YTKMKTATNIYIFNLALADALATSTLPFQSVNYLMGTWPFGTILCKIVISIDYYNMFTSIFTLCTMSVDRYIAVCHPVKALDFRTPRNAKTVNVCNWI

Mu-type opioid receptor [8] = biological target: Mu-type opioid receptor (Cavia porcellus, UniProt P97266); test: Displacement of [3H]DAMGO from mu opioid receptor in guinea pig brain homogenate; type: tissue-based
Chain of Mu-type opioid receptor (Cavia porcellus, UniProt P97266) (P97266 whole entry): as the sequence (P97266 whole entry, looked up) above

Cavia porcellus = organism: Cavia porcellus; test: Selectivity for guinea pig mu opioid receptor over delta opioid receptor
[9] = biological target: Kappa-type opioid receptor (Cavia porcellus, UniProt P41144); test: Displacement of [3H]U-69593 from kappa opioid receptor in guinea pig brain homogenate; type: tissue-based
Chain of Kappa-type opioid receptor (Cavia porcellus, UniProt P41144) (P41144 whole entry): as the sequence (P41144 whole entry, looked up) above

Mu-type opioid receptor [10] = biological target: T3, Mu-type opioid receptor; test: Displacement of [3H]diprenorphine from human mu opioid receptor expressed in C6 cells; type: cell-based
[11] = biological target: T1, Kappa-type opioid receptor; test: Displacement of [3H]diprenorphine from human recombinant kappa opioid receptor expressed in C6 cells; type: cell-based
[12] = biological target: T2, Delta-type opioid receptor; test: Displacement of [3H]diprenorphine from human recombinant delta opioid receptor expressed in C6 cells; type: cell-based

Structure (SMILES) | Ki [1] | IC50 [2] | Ki [3] | Ki (Mu-type opioid receptor [5]) | Activity (Mu-type opioid receptor [4]; filed as antagonist) | further results
COc1ccc2c3c1O[C@H]1C(=O)CC[C@@]4(NC(=O)Cc5ccc(Cl)cc5)[C@@H](C2)N(CC2CC2)CC[C@]314 | 2.59 nM | 88.7 nM | 51.9 nM | 2.64 nM |  | Efficacy (Mu-type opioid receptor [4]): 39%; Activity (Mu-type opioid receptor [4]; filed as partial agonist): Partial agonist
COc1ccc2c3c1O[C@H]1C(=O)CC[C@@]4(NC(=O)C/C=C/c5ccc(Cl)cc5)[C@@H](C2)N(CC2CC2)CC[C@]314 | 21.5 nM | 118 nM | 104 nM | 8.19 nM | Antagonist | 
COc1ccc2c3c1O[C@H]1C(=O)CC[C@@]4(O)[C@@H](C2)N(CC2CC2)CC[C@]314 | 128 nM | 1000 nM | 272 nM | 85.6 nM | Antagonist | 
O=C1CC[C@@]2(NCC/C=C/c3ccc(Cl)cc3)[C@H]3Cc4ccc(O)c5c4[C@@]2(CCN3CC2CC2)[C@H]1O5 | 3.69 nM | 1.17 nM | 2.1 nM | 1 nM | Antagonist | 
COc1ccc2c3c1O[C@H]1C(=O)CC[C@@]4(NC(=O)/C=C/c5ccc(Cl)cc5)[C@@H](C2)N(CC2CC2)CC[C@]314 |  | 7.16 nM |  |  | Antagonist | 
O=C(CCCc1ccc(Cl)cc1)N[C@@]12CCC(=O)[C@@H]3Oc4c(O)ccc5c4[C@@]31CCN(CC1CC1)[C@@H]2C5 | 2.95 nM | 1.37 nM | 3.85 nM | 1.34 nM | Antagonist | 
COc1ccc2c3c1O[C@H]1C(=O)CC[C@@]4(NC(=O)CCCc5ccc(Cl)cc5)[C@@H](C2)N(CC2CC2)CC[C@]314 | 7.51 nM | 79.9 nM | 89.4 nM | 3.88 nM | Antagonist | 
O=C(/C=C/c1ccc(Cl)cc1)N[C@@]12CCC(=O)[C@@H]3Oc4c(O)ccc5c4[C@@]31CCN(CC1CC1)[C@@H]2C5 [CLOCINNAMOX] |  | 0.19 nM |  |  | Antagonist | Activity (Mu-type opioid receptor [6]): Active
O=C(Cc1ccc(Cl)cc1)N[C@@]12CCC(=O)[C@@H]3Oc4c(O)ccc5c4[C@@]31CCN(CC1CC1)[C@@H]2C5 | 1 nM | 2.41 nM | 1.51 nM | 0.73 nM |  | Activity (Mus musculus): 10; Efficacy (Mu-type opioid receptor [4]): 29%; Activity (Mu-type opioid receptor [4]; filed as partial agonist): Partial agonist
COc1ccc2c3c1O[C@H]1C(=O)CC[C@@]4(NC(=O)/C=C/Cc5ccc(Cl)cc5)[C@@H](C2)N(CC2CC2)CC[C@]314 | 25.2 nM |  | 242 nM | 8.07 nM | Antagonist | 
O=C1CC[C@@]2(NCCCc3ccc(Cl)cc3)[C@H]3Cc4ccc(O)c5c4[C@@]2(CCN3CC2CC2)[C@H]1O5 |  | 0.02 nM |  |  | Antagonist | Ratio Ki [7]: 14.6; Ki (Mu-type opioid receptor [8]): 0.13 nM; Ratio Ki (Cavia porcellus): 8.5; Ki [9]: 1.9 nM
O=C(C/C=C/c1ccc(Cl)cc1)N[C@@]12CCC(=O)[C@@H]3Oc4c(O)ccc5c4[C@@]31CCN(CC1CC1)[C@@H]2C5 | 4.94 nM | 1.7 nM | 3.25 nM | 1.87 nM | Antagonist | 
O=C(CCc1ccc(Cl)cc1)N[C@@]12CCC(=O)[C@@H]3Oc4c(O)ccc5c4[C@@]31CCN(CC1CC1)[C@@H]2C5 |  | 0.03 nM |  |  | Antagonist | Ratio Ki [7]: 16.2; Ki (Mu-type opioid receptor [8]): 0.04 nM; Ratio Ki (Cavia porcellus): 15; Ki [9]: 0.65 nM
COc1ccc2c3c1O[C@H]1C(=O)CC[C@@]4(NCC/C=C/c5ccc(Cl)cc5)[C@@H](C2)N(CC2CC2)CC[C@]314 | 33.5 nM | 148 nM | 24.8 nM | 1.15 nM | Antagonist | 
O=C1CC[C@@]2(NC/C=C/c3ccc(Cl)cc3)[C@H]3Cc4ccc(O)c5c4[C@@]2(CCN3CC2CC2)[C@H]1O5 |  |  |  |  |  | Ki (Mu-type opioid receptor [10]): 0.32 nM; Ki [11]: 0.91 nM; Ki [12]: 0.63 nM
COc1ccc2c3c1O[C@H]1C(=O)CC[C@@]4(NCCCc5ccc(Cl)cc5)[C@@H](C2)N(CC2CC2)CC[C@]314 |  | 1.66 nM |  |  | Antagonist | Ratio Ki [7]: 133; Ki (Mu-type opioid receptor [8]): 0.59 nM; Ratio Ki (Cavia porcellus): 53; Ki [9]: 78.6 nM
COc1ccc2c3c1O[C@H]1C(=O)CC[C@@]4(NC/C=C/Cc5ccc(Cl)cc5)[C@@H](C2)N(CC2CC2)CC[C@]314 | 25.9 nM | 96.8 nM | 94.9 nM | 6.76 nM | Antagonist | 
O=C1CC[C@@]2(NCCc3ccc(Cl)cc3)[C@H]3Cc4ccc(O)c5c4[C@@]2(CCN3CC2CC2)[C@H]1O5 | 1.53 nM | 1.59 nM | 1.91 nM | 0.86 nM |  | Efficacy (Mu-type opioid receptor [4]): 34%; Activity (Mu-type opioid receptor [4]; filed as partial agonist): Partial agonist
COc1ccc2c3c1O[C@H]1C(=O)CC[C@@]4(NC(=O)CCc5ccc(Cl)cc5)[C@@H](C2)N(CC2CC2)CC[C@]314 |  | 0.76 nM |  |  | Antagonist | Ratio Ki [7]: 27.1; Ki (Mu-type opioid receptor [8]): 0.24 nM; Ratio Ki (Cavia porcellus): 21.2; Ki [9]: 6.5 nM
COc1ccc2c3c1O[C@H]1C(=O)CC[C@@]4(NC/C=C/c5ccc(Cl)cc5)[C@@H](C2)N(CC2CC2)CC[C@]314 |  |  |  |  |  | Ratio Ki [7]: 76.6; Ki (Mu-type opioid receptor [8]): 0.7 nM; Ratio Ki (Cavia porcellus): 63.6; Ki [9]: 53.6 nM
O=C1CC[C@@]2(NCCCCc3ccc(Cl)cc3)[C@H]3Cc4ccc(O)c5c4[C@@]2(CCN3CC2CC2)[C@H]1O5 | 5.27 nM | 0.67 nM | 2.18 nM | 0.96 nM | Antagonist | 
O=C1CC[C@@]2(NC/C=C/Cc3ccc(Cl)cc3)[C@H]3Cc4ccc(O)c5c4[C@@]2(CCN3CC2CC2)[C@H]1O5 | 3.72 nM | 3.35 nM | 6.65 nM | 1.89 nM | Antagonist | 
COc1ccc2c3c1O[C@H]1C(=O)CC[C@@]4(NCCc5ccc(Cl)cc5)[C@@H](C2)N(CC2CC2)CC[C@]314 | 13.1 nM | 63 nM | 33.8 nM | 1.33 nM |  | Efficacy (Mu-type opioid receptor [4]): 39%; Activity (Mu-type opioid receptor [4]; filed as partial agonist): Partial agonist
COc1ccc2c3c1O[C@H]1C(=O)CC[C@@]4(NCCCCc5ccc(Cl)cc5)[C@@H](C2)N(CC2CC2)CC[C@]314 | 41.5 nM | 61.1 nM | 55.9 nM | 2.23 nM | Antagonist | 
